OXTR ag: human OXTR agonism | AID 2435 | activation, % at 3 µM | actives 0.32% (n = 320,000) | CHO-OTR cells, Fluo-8 calcium fluorescence; normalized: DMSO 0%, oxytocin 100% | P30559;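 active means activation above the mean of all tested compounds plus 3 SD, cutoff set per screening run, cut at about 20% in these data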;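 further: peak over basal fluorescence ratio from a 100 s FLIPR kinetic read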
zfTRPN1 agonist: agonists of zebrafish TRPN1 channel; HEK293 zebrafish TRPN1-YFP, Fluo-8 calcium fluorescence; 100% = response to 87 µM carbachol; activation, % at 3 µM; actives 0.18% (n = 220,000);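 active means activation above its plate's cutoff, the mean activation of test wells on that plate plus 3 SD, cut at about 19% in these data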;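 further: 0% = DMSO alone and 100% = 87 µM carbachol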
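Control set: carbachol 87 µM as high control, DMSO as low control; system: HEK293 stable line with zebrafish TRPN1-YFP; read-out: % activation versus carbachol response; detection: intracellular calcium fluorescence with Fluo-8; doses: single test compound dose, 3 µM nominal, 0.3% DMSO; schedule: dye 1 h 37 °C plus 30 min RT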
TRPML3 ag: agonists of human TRPML3 channel | HEK293 TRPML3-YFP, Fluo-8 calcium fluorescence; 100% = the carbachol control signal | actives 0.29% (n = 220,000) | activation, % at 3 µM | AID 1448 | Q8TDD5;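 active means activation above its plate's cutoff, the mean activation of the plate's test wells plus 3 SD, cut at about 12% in these data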;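 further: 0% = DMSO only wells and 100% = carbachol wells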
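system = HEK293 cells stably carrying human TRPML3-YFP | doses = one concentration, 3 µM nominal, 0.3% DMSO | timing = dye loading 1 h 37 °C then 30 min ambient, 125 s read | detection = Fluo-8 calcium dye fluorescence, ex 470-495, em 515-575 nm | benchmarks = high control carbachol 87 µM, low control DMSO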
V1aR counter: V1a receptor agonism, counter-screen for OXTR agonists | AID 2797 | activation, % at 3 µM | actives 0.25% (n = 320,000) | CHO-V1R cells, Fluo-8 calcium fluorescence, agonist mode; 0% DMSO, 100% 3 nM vasopressin;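 active means activation above the mean activation of all tested compounds plus 3 SD, per screening run, cut at about 20% in these data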;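 further: signal is peak over basal fluorescence ratio across a 100 second FLIPR read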
Target sequence (P37288 whole entry, looked up): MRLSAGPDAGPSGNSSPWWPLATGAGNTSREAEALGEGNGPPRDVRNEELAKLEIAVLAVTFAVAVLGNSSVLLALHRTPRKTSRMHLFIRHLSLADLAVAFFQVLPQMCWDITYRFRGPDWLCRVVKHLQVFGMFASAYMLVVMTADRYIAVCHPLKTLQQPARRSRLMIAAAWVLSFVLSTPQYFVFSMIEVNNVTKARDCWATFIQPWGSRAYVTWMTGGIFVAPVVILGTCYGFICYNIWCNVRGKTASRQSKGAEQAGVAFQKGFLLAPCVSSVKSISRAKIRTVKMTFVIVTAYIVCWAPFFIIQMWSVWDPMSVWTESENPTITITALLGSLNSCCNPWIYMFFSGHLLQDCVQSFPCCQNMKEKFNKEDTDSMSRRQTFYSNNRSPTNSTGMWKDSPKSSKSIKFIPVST
OXTR potentiator: potentiators of human oxytocin receptor; P30559; CHO-OTR cells, Fluo-8 calcium fluorescence, potentiator mode; 0% = oxytocin EC15, 100% = EC100; activation, % at 3 µM; actives 0.061% (n = 320,000); AID 2445;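 active means activation above that plate's cutoff, the mean activation of tested compounds plus 3 SD, cut at about 6.6% in these data, passing the limit was not always enough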;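 further: 100% uses oxytocin at 75 nM as the full agonist control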
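Measured by – Fluo-8 calcium dye fluorescence · Test system – human OTR in CHO cells · Dosing – one concentration, 3.0 µM compound · Controls – EC15 oxytocin alone as 0%, 75 nM oxytocin as 100% · Evaluation – normalized max/min fluorescence ratio, % activation · Timing – 6 min pre-incubation, 100 s read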
OXTR agonist cf: confirmation of human oxytocin receptor agonists. shares compounds with OXTR ag. CHO-OTR cells, Fluo-8 calcium fluorescence, agonist. activation, % at 3 µM. actives 20% (n = 390);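 active means mean activation above about 20% derived from the earlier single-dose screen, limit read from the data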;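 further: peak over minimum fluorescence ratio per well during a 100 second FLIPR read; 0% = DMSO alone and 100% = oxytocin high control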
V1R ag counter 3x: activates V1a receptor in oxytocin agonist counter-screen; shares compounds with OXTR ag; CHO-V1R cells, Fluo-8 calcium fluorescence; activation, % at 3 µM; actives 10% (n = 390); AID 434991;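 active means mean activation over triplicate exceeds the hit threshold set in the earlier primary screen, cut at about 20% in these data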;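 further: peak over basal fluorescence ratio within a 100 second read; 0% = DMSO alone and 100% = 3 nM vasopressin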
An asterisk follows results filed as active; · = not tested or not shown. Hits are enriched below; roughly 0.55% of the tested compounds scored in any of these assays.

SMILES | OXTR ag | zfTRPN1 agonist | TRPML3 ag | V1aR counter | OXTR potentiator | OXTR agonist cf | V1R ag counter 3x
OC(c1cc(C(F)(F)F)nc2c(C(F)(F)F)cccc12)C1CCCCN1 (centres undefined) | 24* | · | · | 11 | -16 | 9 | 8
COC1=CC(=Cc2c(N)n3nc(CC(=O)N4CCOCC4)sc3nc2=O)C=C(OC)C1=O | 21* | · | · | 8 | 0 | 55* | 97*
CCOc1ccccc1NC(=O)CN(c1ccc(OC)cc1OC)S(=O)(=O)c1ccccc1[N+](=O)[O-] | 0 | 1 | 1 | 1 | -1 | · | ·
O=c1c2ccccc2ncn1-c1ccc([N+](=O)[O-])cc1[N+](=O)[O-] | 21* | · | · | 15 | -16 | 0 | 1
CCC1(C)N(O)C(C)(C)C(c2ccc(F)cc2)=[N+]1[O-] (centres undefined) | 0 | 1 | 1 | 1 | -4 | · | ·
COc1ccccc1NS(=O)(=O)c1ccc(C(=O)N2CCN(c3ccccn3)CC2)cc1 | 13 | · | · | 10 | -12 | · | ·
CCOC(=O)c1cc(C)sc1NC(=O)CN1CCN(C(=O)c2ccco2)CC1 | 23* | · | · | 16 | -9 | 1 | 0
CCOC(=O)N1CCC(NC(=O)C2CCN(S(=O)(=O)c3cccc4cccnc34)CC2)CC1 | 0 | 1 | 0 | 0 | -8 | · | ·
CN1CCN(C(=S)c2ccc(OCC(=O)Nc3cccc(C(F)(F)F)c3)cc2)CC1 | 20* | 6 | 2 | 13 | -32 | 9 | 8
CC1(C(=O)OCC(=O)NCCNC(=O)COC(=O)C2(C)CC2(Cl)Cl)CC1(Cl)Cl (centres undefined) | 3 | · | · | 3 | -3 | · | ·
Nc1nc2ccccc2n1Cc1ccc(Cl)c(Cl)c1 | 25* | · | · | 13 | -24 | 6 | 4
CC1C/C(=C/c2ccco2)C(=O)/C(=C/c2ccco2)C1 (centres undefined) | 24* | 0 | 0 | 6 | -8 | 6 | 5
CC(=O)N1c2ccc(S(=O)(=O)N3CCCCC3)cc2CC1C(=O)NCc1ccc(N(C)C)cc1 (centres undefined) | -1 | · | · | -1 | -7 | · | ·
CCCCCCCCCCOC(=O)Cn1c(COc2ccccc2C)[n+](C)c2ccccc21 | 22* | · | · | 1 | -3 | 15 | 16
O=C(CN1C(=O)C2C3CC(C(Br)C3Br)C2C1=O)N1CCOCC1 (centres undefined) | 2 | 1 | 1 | 0 | -8 | · | ·
COc1ccc(CCNC(=O)CCCN2C(=O)C(c3ccccc3)Oc3cccnc32)cc1OC (centres undefined) | 25* | · | · | 4 | -7 | 0 | 0
COc1cc(C(=O)NCC(=O)N/N=C/c2cccnc2)cc(OC)c1OC | -1 | · | · | 0 | -9 | · | ·
O=C(Nc1ccc(N2CCN(c3ccc(C(F)(F)F)cn3)CC2)nc1)c1cccs1 | 2 | 0 | 1 | 1 | 5 | · | ·
COc1ccc(OC)c(NC(=O)Cc2nn(C)c(=O)c3ccccc23)c1 | 20* | 5 | 3 | 7 | -20 | 7 | 9
CC(NCc1ccc(-c2ccccc2)cc1)C(O)c1ccccc1 (centres undefined) | 23* | 0 | 1 | 12 | -6 | 3 | 4
CCOC(=O)c1c(CSc2cccs2)n(C)c2cc(Br)c(O)c(CN(C)C)c12 | -2 | -3 | 2 | -1 | -6 | · | ·
CC(C)(C)CC(C)(C)NCC(O)COc1ccc2c(c1)CCC2 (centres undefined) | 21* | 1 | 1 | 15 | -11 | 5 | 4
COCCNC(=O)c1cc(-c2ccccc2)n(Cc2cc(C)no2)n1 | -1 | · | · | 0 | -3 | · | ·
O=C(c1ccc(Cl)nc1)N1CCN(S(=O)(=O)c2ccc(Cl)cc2)CC1 | 1 | -1 | -1 | 0 | 2 | · | ·
O=C(Nc1nc(-c2nc3ccccc3s2)cs1)c1ccc(S(=O)(=O)N2CCOCC2)cc1 | 21* | 1 | 0 | 16 | -15 | 6 | 8
SMILES | OXTR ag | zfTRPN1 agonist | TRPML3 ag | V1aR counter | OXTR potentiator | OXTR agonist cf | V1R ag counter 3x
CC(=O)c1sc(N/N=C\c2ccccc2O)nc1C | 3 | 1 | 1 | 4 | -11 | · | ·
Cc1c(Cl)cccc1NC(=O)CCNC(=O)N1CC(=O)Nc2ccccc21 | 0 | · | · | 1 | -4 | · | ·
C#CCOCCOCCOCCNc1nc(N2CCN(C(=O)CCCCCCCCCCNC(=O)[C@H]([C@@H](C)CC)n3cc(CCCCN=C(N)N)nn3)CC2)nc(N2CCN(C(=O)CCCCCCCCCCNC(=O)[C@H](CO)n3cc(CCCCCN)nn3)CC2)n1 | -1 | · | · | 6 | -19 | · | ·
Cc1cccc(CCN2C(Nc3ccccc3)=NC[C@@H]2CC(C)C)c1 | 21* | · | · | 16 | -19 | 16 | 21*
COC(=O)C1=C(C)N(Cc2ccccc2)C(=NCc2ccccc2)N[C@H]1c1cccc(C(F)(F)F)c1 | 22* | · | · | 10 | -5 | 12 | 4
COc1ccc(CNCCC(c2ccccc2)c2ccc3c(c2)OCO3)cc1 (centres undefined) | 22* | -1 | 0 | 16 | -10 | 16 | 14
CC(=O)NC(CC(=O)OCC(=O)N1CCN(S(=O)(=O)c2ccc(Cl)cc2)CC1)c1ccccc1 (centres undefined) | -2 | · | · | 0 | -7 | · | ·
CCCCCCCCCCCCCCCC[N+](C)(C)CC | 21* | · | · | 4 | -9 | 21* | 0
Cc1cc(SCC(=O)OCC(=O)N(C)C2CCS(=O)(=O)C2)c(C)cc1Br (centres undefined) | 21* | · | · | 13 | -18 | 4 | 6
CCCc1ccc(Oc2c(-c3ccc(O)c(C)c3O)n[nH]c2C)cc1 | 20* | 10 | 2 | 16 | -6 | 22* | 13
O=C(C1CCN(S(=O)(=O)c2ccccc2F)CC1)N1CCc2ccccc2C1 | 1 | 1 | 1 | 1 | -6 | · | ·
O=C(CNS(=O)(=O)c1ccc(Br)cc1)NCc1ccncc1 | 0 | · | · | -1 | -4 | · | ·
CCCCCCCCCCOC(=O)Cn1c(COc2cccc(C)c2)[n+](C)c2ccccc21 | 45* | · | · | 13 | -18 | 34* | 23*
COc1ccccc1NC(=O)Cn1c(CCC(=O)O)ccc1-c1ccc(C)cc1 | -1 | 1 | 0 | 1 | 6 | · | ·
CC(=O)c1sc2nsc(SCCN3CCCCC3)c2c1N | 2 | 2 | 1 | 1 | 1 | · | ·
CCc1cc(C(=O)N2CCCc3ccccc32)sc1C | -1 | · | · | 0 | -9 | · | ·

Screening results (PubChem BioAssay)
